Screening results deposited in PubChem by Sanford-Burnham Center for Chemical Genomics.
bIAP act: intestinal alkaline phosphatase (bovine) activation. hit rate 0.17% among 200,000. purified bovine IAP, CDP-star luminescence, 30 min; stronger effect = higher value; fold of DMSO-control signal, blank-subtracted. activation factor at 20 µM. AID 1016;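 active = activation factor of 2 or more at 20 µM, a signal rise over negative controls twice the positive control's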
hIAP inh: human IAP inhibition. P09923. purified IAP, CDP-Star luminescence, 30 min. inhibition, % at 10 µM. hit rate 0.12% among 330,000. AID 2544;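 active = inhibition reaching a set limit with compound at 10 µM in the primary screen, cut at about 35% in these data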;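 note: plate controls were DMSO wells with enzyme for no effect and no-enzyme buffer wells for full effect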
Target sequence (P09923 whole entry, looked up): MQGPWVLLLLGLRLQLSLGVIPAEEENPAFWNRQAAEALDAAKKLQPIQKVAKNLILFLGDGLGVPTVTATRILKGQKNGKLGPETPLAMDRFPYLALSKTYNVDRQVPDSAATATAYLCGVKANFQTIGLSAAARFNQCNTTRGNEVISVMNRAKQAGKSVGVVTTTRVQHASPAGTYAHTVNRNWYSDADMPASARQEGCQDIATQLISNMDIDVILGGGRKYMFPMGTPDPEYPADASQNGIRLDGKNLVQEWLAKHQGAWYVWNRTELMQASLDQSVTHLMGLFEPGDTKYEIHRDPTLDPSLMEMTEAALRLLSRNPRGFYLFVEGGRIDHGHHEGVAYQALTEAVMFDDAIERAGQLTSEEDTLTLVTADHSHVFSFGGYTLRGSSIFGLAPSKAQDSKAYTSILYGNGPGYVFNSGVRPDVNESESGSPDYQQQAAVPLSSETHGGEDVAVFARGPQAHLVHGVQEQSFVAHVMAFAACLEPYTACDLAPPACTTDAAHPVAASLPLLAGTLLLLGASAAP
mIAP block: mouse IAP inhibition; purified mouse IAP, CDP-Star luminescence, 30 min; inhibition, % at 10 µM; hit rate 0.2% among 330,000; AID 2806;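 active = inhibition of at least 40% at 10 µM in the primary screen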;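 note: plate controls were DMSO with enzyme for no effect and no enzyme wells for full effect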
mIAP activ: mouse IAP activation | hit rate 0.24% among 330,000 | muIAP, CDP-Star luminescence, 30 min; stronger effect = higher value; 1 = vehicle-only enzyme signal, 0 = enzyme-free wells | AID 2805 | activation factor at 10 µM;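 active = activation factor of at least 2 at 20 µM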
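Assay system: mouse IAP enzyme / Compound: DMSO-dissolved test compounds / Timing: 30 min, room temperature / Measured by: luminescence from enzymatic CDP-Star hydrolysis / Control set: DMSO-only wells, enzyme-free buffer wells as negative control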
hIAP act: increases human intestinal alkaline phosphatase activity | purified human IAP, CDP-Star luminescence, 30 min; stronger effect = higher value; 1 = vehicle-only enzyme, 0 = enzyme-free background | activation factor at 10 µM | hit rate 0.16% among 330,000 | AID 2524;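 active = activation factor of the enzyme at least 2-fold when tested at 20 µM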
bIAP inhibitor: intestinal alkaline phosphatase (bovine) inhibition | AID 1019 | 190,000 tested, under 10 active | inhibition, % at 20 µM | purified bovine IAP, CDP-star luminescence, 30 min;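 active = over 50% inhibition of intestinal alkaline phosphatase at 20 µM in the single-dose screen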
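Incubation: 30 min reaction at room temperature / Material: purified bovine intestinal alkaline phosphatase (IAP) enzyme / Input: enzyme at 1/65,000,000 dilution / Dosing: 20 µM single dose / Signal: CDP-star luminescence signal / Reagent: CDP-star chemiluminescent phosphatase substrate, 30 µM final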
hIAP act confirm: human IAP activation confirmation. shares compounds with hIAP act. purified IAP, CDP-Star luminescence, 30 min; stronger effect = lower value. activation (%Activity, negative = activation), % at 8.3 µM. hit rate 10% among 880;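 active = at least twofold enzyme activation in any of six single-dose repeats, which the averaged readout prints as negative percent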
* hit, by the source's call; · = no result given. The list is not random: actives were taken first. Their share in the collection is about 0.72%.

SMILES | bIAP act | hIAP inh | mIAP block | mIAP activ | hIAP act | bIAP inhibitor | hIAP act confirm
O=C(NNc1ccc([N+](=O)[O-])cc1[N+](=O)[O-])c1ccco1 | · | 36* | 18 | 0.82 | 0.64 | · | 14
CCOc1cccc(-c2nc(C(N)=O)c3[nH]c(=O)n(-c4cccc(Cl)c4)c3n2)c1O | 1.1 | -296 | 20 | 0.8 | 4* | -13 | -75*
CCN1/C(=C/c2ccc3cc(C)ccc3[n+]2CC)Sc2ccc3sccc3c21 | · | 35* | 43* | 0.57 | 0.65 | · | 0
O=C(N/N=C/c1ccncc1)c1nc2ccccc2c(=O)[nH]1 | · | -170 | -19 | 1.2 | 2.7* | · | 7
Cc1nc(S/C(=C\c2ccc(OCc3ccccc3Cl)cc2)C(=O)O)n[nH]1 | 1.1 | -113 | 11 | 0.89 | 2.1* | -10 | -48
Cc1cccc(NC(=O)CCc2ccc(C)o2)c1 | 1 | 37* | 1 | 0.99 | 0.63 | -3 | -26
NC(=O)c1nc(-c2cccs2)nc2c1[nH]c(=O)n2-c1ccc(F)cc1 | 1.2 | -133 | -24 | 1.2 | 2.3* | -24 | -23
Cc1ccc(C(=O)NNC(=O)CCC(=O)NCc2ccccc2)cc1Br | · | -121 | 11 | 0.89 | 2.2* | · | 2
Cc1ccc(-n2ncc3c(NCc4ccco4)ncnc32)c(C)c1 | 0.9 | -19 | -9 | 1.1 | 1.2 | 11 | ·
CN(C(=O)COC(=O)/C=C/c1cccs1)c1c(N)n(Cc2ccccc2)c(=O)[nH]c1=O | · | 3 | -9 | 1.1 | 0.97 | · | ·
COc1cccc(/C=N/NC(=O)CNC(=O)/C=C\c2ccccc2)c1O | · | -142 | 16 | 0.84 | 2.4* | · | -5
O=C(NCC1CCCCC1)c1ccc(F)cc1Cl | · | 45* | -4 | 1 | 0.55 | · | 27
Cc1ccc(NC(=O)CCC(=O)NNC(=S)Nc2ccc(F)cc2)c(C)c1 | · | -70 | 0 | 1 | 1.7 | · | ·
CCC1(c2ccc(F)cc2)NC(=O)N(CC(=O)Nc2cc(C)on2)C1=O (stereo unspecified) | · | 13 | -3 | 1 | 0.87 | · | ·
CC(=O)c1n[nH]nc1Nc1nc(C)cc(C)n1 | 0.7 | -123 | -8 | 1.1 | 2.2* | 35 | 0
CC(C)Oc1cccc(C(=O)Nc2ncn[nH]2)c1 | · | -124 | 4 | 0.96 | 2.2* | · | 5
O=C(CC1CCCCC1)Nc1ncn[nH]1 | 2.8* | -102 | -10 | 1.1 | 2* | -183 | -53
N#C/C(=C\c1ccccc1)C(=O)NC(=O)Oc1ccccc1 | 0.9 | 38* | -3 | 1 | 0.62 | 5 | -6
O=C(Nc1ccc(F)cc1)c1ccc2snnc2c1 | · | 35* | 3 | 0.97 | 0.65 | · | -57
O=C(NCc1ccc2c(c1)OCO2)c1cc(-c2cc(Cl)ccc2O)n[nH]1 | · | -108 | -28 | 1.3 | 2.1* | · | 18
CCCOc1ccc(C(=O)NCC(c2ccco2)N(C)C)cc1OC (stereo unspecified) | 1 | 2 | 2 | 0.98 | 0.98 | -1 | ·
c1ccc(COc2cncc(-c3cccnc3)c2)cc1 | · | -10 | -6 | 1.1 | 1.1 | · | ·
O=C(CCCC(=O)N/N=C\c1ccccn1)N/N=C\c1ccccn1 | 1.1 | -102 | -4 | 1 | 2* | -6 | 2
COCCOCCn1c(/C=C/c2ccccc2)nc2ccccc21 | 0.9 | 9 | 0 | 1 | 0.91 | 6 | ·
CN(C(=O)Cn1cccc1C1=NC(c2ccccc2)CO1)c1ccccc1 (stereo unspecified) | 1 | 38* | 5 | 0.95 | 0.62 | -4 | -55
SMILES | bIAP act | hIAP inh | mIAP block | mIAP activ | hIAP act | bIAP inhibitor | hIAP act confirm
C1CCN(C2CCN(c3nc4nonc4nc3N3CCSCC3)CC2)C1 | 1.1 | 13 | 7 | 0.93 | 0.87 | -12 | ·
CN(CC(=O)NC(=O)NC1CCCCC1)Cc1ccccc1 | · | -17 | -13 | 1.1 | 1.2 | · | ·
CN(CCO)c1cc(N2CCN(C(=O)c3ccco3)CC2)c2nonc2c1[N+](=O)[O-] | 0.9 | 24 | 6 | 0.94 | 0.77 | 14 | ·
OC(c1nc2ccccc2[nH]1)C(O)c1nc2ccccc2[nH]1 (stereo unspecified) | · | -146 | 0 | 1 | 2.5* | · | -4
CC(C)c1ccc(-c2cc(C(=O)N3CCOCC3)c3cc(Br)ccc3n2)cc1 | · | 7 | 9 | 0.91 | 0.93 | · | ·
CN(C)c1ccc(S(=O)(=O)NCC(=O)NCc2ccccc2)cc1[N+](=O)[O-] | · | 11 | 3 | 0.97 | 0.89 | · | ·
CN(Cc1cnn(C)c1)C(=O)C1CCC(=O)N(Cc2cccc(F)c2)C1 (stereo unspecified) | · | 45* | 1 | 0.99 | 0.55 | · | -58
Cc1ccc(C2c3c(-c4ccccc4O)n[nH]c3C(=O)N2Cc2ccncc2)cc1 (stereo unspecified) | 0.9 | -131 | -12 | 1.1 | 2.3* | 14 | -23
NC1=NN=C(N2N=C(c3ccc(Br)cc3)CC2(O)C(F)(F)F)n2ncnc2C1 (stereo unspecified) | 1.1 | -162 | 5 | 0.95 | 2.6* | -8 | 4
COC(=O)/C=c1/s/c(=C(/C#N)C(=O)N2CCCCC2)n(-c2ccccc2)c1=O | 0.7 | -1 | 30 | 0.7 | 1 | 30 | ·
Cc1cc(C)n(CCN(C)C(=O)C2CCC(=O)N(CCc3cccc(F)c3)C2)n1 (stereo unspecified) | · | -16 | 1 | 0.99 | 1.2 | · | ·
CCNc1nc(NCC)nc(-n2nc(C)cc2C)n1 | 1 | 41* | 2 | 0.98 | 0.59 | -2 | -8
O=C(CSc1nnc(-c2ccccc2O)n1Cc1ccccc1)NNC(=O)c1ccccc1O | 1 | -146 | 20 | 0.8 | 2.5* | -4 | -41
Cc1ccc2[nH]cc(S(=O)(=O)c3ccc(C)c(C)c3)c(=O)c2c1 | · | 14 | 4 | 0.96 | 0.86 | · | ·
Cc1nnc(SCC(=O)NCc2ccccc2)n1-c1ccccc1 | 0.9 | 0 | -8 | 1.1 | 1 | 6 | ·
CC(=O)c1nn(-c2ccc(C(F)(F)F)cc2)c(=O)[nH]c1=O | · | -1 | 5 | 0.95 | 1 | · | ·
COc1ccc(OC)c(C2CC(=O)N3CN(c4ccccc4)CSC3=C2C#N)c1 (stereo unspecified) | 0.9 | 2 | 37 | 0.63 | 0.98 | 5 | ·
O=C(Nc1cc(C(F)(F)F)ccc1-n1cncn1)c1ccc(F)cc1Cl | · | -21 | 1 | 0.99 | 1.2 | · | ·
O=C(CSc1nnc(-c2ccco2)o1)c1ccc(F)c(F)c1 | 0.7 | 8 | 12 | 0.88 | 0.92 | 28 | ·
Cc1[nH]n(-c2nc(-c3ccccc3)cc(=O)[nH]2)c(=O)c1CCO | 0.6 | 62* | 12 | 0.88 | 0.38 | 35 | 47
COc1ccc(NC(=O)CN2C(=O)COc3ccc(S(=O)(=O)N4CCCCCC4)cc32)cc1 | · | 37* | -3 | 1 | 0.63 | · | 7
